ChEMBL document CHEMBL3352780, “Discovery of Sulfonamidebenzamides as Selective Apoptotic CHOP Pathway Activators of the Unfolded Protein Response” (ACS Med Chem Lett, 2014)
Calls of active or inactive are those of the source.

How the values were obtained:
[1] = test system: MEF; test: Antiproliferative activity against wild-type MEF cells after 16 hrs by luminescence assay; type: functional, cell-based; details: Mus musculus
Procedure, shortened: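 Wild-type murine embryonic fibroblasts, run alongside a Chop-knockout MEF line, exposed to compound in dose-response for 16 h. Proliferation read by ATP-based luminescence. EC50 reported in μM ± SEM.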

[2] = test system: MEF; test: Antiproliferative activity against CHOP-knock out MEF cells after 16 hrs by luminescence assay; type: functional, cell-based; details: Mus musculus
Procedure, shortened: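 Wildtype and Chop-knockout murine embryonic fibroblasts given test agent in dose-response for 16 h. Proliferation read by an ATP-based luminescent assay. Chop-null cells tested up to 20 μM; four independent experiments, triplicate samples.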

[3] = test system: A253; test: Antiproliferative activity against human A253 cells after 24 hrs; type: functional, cell-based
Procedure, shortened: (§1)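 Oral squamous cell carcinoma panel cells treated with increasing concentrations of test agent for 24 h in dose-response proliferation assays.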

[4] = molecular target: Sodium-dependent dopamine transporter (Homo sapiens) (UniProt Q01959); test: Displacement of [125I] RTI-55 from human recombinant DAT expressed in CHOK1 cells after 3 hrs; type: cell-based; details: CHO-K1, concentration not given here
Sequence of Sodium-dependent dopamine transporter (Homo sapiens) (Q01959 whole entry): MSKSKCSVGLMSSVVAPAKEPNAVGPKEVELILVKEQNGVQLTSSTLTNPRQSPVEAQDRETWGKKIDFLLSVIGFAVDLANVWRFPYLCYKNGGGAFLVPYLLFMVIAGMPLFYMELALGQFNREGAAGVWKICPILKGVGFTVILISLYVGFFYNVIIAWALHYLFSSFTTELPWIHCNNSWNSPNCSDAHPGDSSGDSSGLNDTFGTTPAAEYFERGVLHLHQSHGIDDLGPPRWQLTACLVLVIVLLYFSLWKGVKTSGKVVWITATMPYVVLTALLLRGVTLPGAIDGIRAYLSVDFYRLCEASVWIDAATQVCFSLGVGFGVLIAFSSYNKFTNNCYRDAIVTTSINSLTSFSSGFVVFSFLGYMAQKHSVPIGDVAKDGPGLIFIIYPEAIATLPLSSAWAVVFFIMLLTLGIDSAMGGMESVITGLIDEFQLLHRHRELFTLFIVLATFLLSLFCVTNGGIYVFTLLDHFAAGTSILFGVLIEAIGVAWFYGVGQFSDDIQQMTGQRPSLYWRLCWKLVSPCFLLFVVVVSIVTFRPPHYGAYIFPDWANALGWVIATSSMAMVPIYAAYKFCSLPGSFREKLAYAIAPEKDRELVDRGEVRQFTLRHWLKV
Procedure, shortened: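 Profiled at 10 μM within a 67-target panel of GPCRs, nuclear receptors, transporters and ion channels. Significant inhibition defined as >50% at a single target.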

[5] = test system: UMSCC23; test: Induction of GADD34 mRNA expression in human UM-SCC-23 cells at 0.04 to 20 uM after 6 hrs by qRT-PCR analysis; type: functional, cell-based
Procedure, shortened: (§2)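 UMSCC23 cells treated in dose-response for 6 h, then lysed. UPR and CHOP target gene transcripts measured by qRT-PCR, with tunicamycin as ER-stress positive control.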

[6] = Aqueous solubility of the compound in PBS buffer by UV-spectrophotometry; type: physicochemical
Procedure, shortened: (§3)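 Solubility measured in PBS and pION buffer across a biologically relevant pH range.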

[7] = Antiproliferative activity against human HN30 cells after 24 hrs; type: functional; procedure, shortened: as §1
[8] = test system: UMSCC23; test: Induction of XBP1 mRNA expression in human UM-SCC-23 cells at 20 uM after 6 hrs by qRT-PCR analysis; type: functional, cell-based; procedure, shortened: as §2
[9] = test system: UMSCC23; test: Induction of CHOP mRNA expression in human UM-SCC-23 cells at 20 uM after 6 hrs by qRT-PCR analysis; type: functional, cell-based; procedure, shortened: as §2
[10] = test system: Plasma; test: Stability in mouse plasma assessed as compound remaining after 180 mins by LC/MS/MS method; type: ADME, cell-free; details: 3 h
[11] = test system: UMSCC23; test: Induction of CHOP mRNA expression in human UM-SCC-23 cells at 0.04 to 20 uM after 6 hrs by qRT-PCR analysis; type: functional, cell-based; procedure, shortened: as §2
[12] = Antiproliferative activity against human HN12 cells after 24 hrs; type: functional; procedure, shortened: as §1
[13] = test system: UMSCC23; test: Induction of ERCC1 mRNA expression in human UM-SCC-23 cells at 0.04 to 20 uM after 6 hrs by qRT-PCR analysis; type: functional, cell-based; procedure, shortened: as §2
[14] = test system: Plasma; test: Plasma protein binding in human plasma after 4 hrs by LC/MS/MS method; type: ADME, cell-free
[15] = Permeability of the compound at pH 5 to 7.4 by PAMPA; type: ADME
Procedure, shortened: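 PAMPA model of passive transcellular permeability, donor compartment at pH 5.0, 6.2 and 7.4. Compound concentration in the compartments determined by UV spectroscopy.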

[16] = Antiproliferative activity against human UM-SCC-23 cells after 24 hrs; type: functional, UMSCC23; procedure, shortened: as §1
[17] = Stability in human plasma assessed as compound remaining after 180 mins by LC/MS/MS method; type: ADME, cell-free; details: read-out: Stability
[18] = Plasma protein binding in mouse plasma after 4 hrs by LC/MS/MS method; type: ADME, cell-free; details: read-out: PPB (converted)
[19] = Aqueous solubility of the compound in pION buffer by UV-spectrophotometry; type: physicochemical; procedure, shortened: as §3
[20] = test system: HN6; test: Antiproliferative activity against human HN6 cells after 24 hrs; type: functional, cell-based; procedure, shortened: as §1
[21] = Cmax in CD-1 mouse at 30 mg/kg, ip; type: ADME, organism-based; parameters: dose 30 mg/kg, route intraperitoneal; details: in vivo
Procedure, shortened: (§4)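 Male CD-1 mice, single IP dose of 30 mg/kg, 3 mice per group. Plasma concentrations determined at 7 intervals over 8 h.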

[22] = Tmax in CD-1 mouse at 30 mg/kg, ip; type: ADME, organism-based; parameters: dose 30 mg/kg, route intraperitoneal; details: in vivo; procedure, shortened: as §4
[23] = test system: Liver microsome; test: Metabolic stability in human liver microsomes after 60 mins by LC/MS/MS method; type: ADME; details: 1 h
[24] = test system: UMSCC23; test: Induction of XBP1 mRNA expression in human UM-SCC-23 cells at 0.04 to 20 uM after 6 hrs by qRT-PCR analysis; type: functional, cell-based; procedure, shortened: as §2
[25] = test system: Liver; test: Metabolic stability in mouse liver microsomes after 60 mins by LC/MS/MS method; type: ADME; details: 1 h
[26] = Cytotoxicity against human Fa2N-4 cells assessed as cell viability after 24 hrs by luminescence assay; type: cell-based; details: fa2n-4, 24 h
[27] = test system: H460/T800; test: Antiproliferative activity against human H460/T800 cells after 24 hrs; type: functional, cell-based

Q: With `CC1CCN(S(=O)(=O)c2ccc(NC(=O)c3ccc([N+](=O)[O-])o3)cc2)CC1` as the molecule, how does the EC50 [1] read?
A: 4.6 µM

Q: What about the EC50 [2] of the same molecule?
A: 16.3 µM

Q: What does the source list for `O=C(Nc1ccc(S(=O)(=O)N2CCC(Cl)CC2)cc1)c1ccc([N+](=O)[O-])o1`?
A: Activity [3]: inactive; inhibition [4]: 68%; Activity [5]: Active; solubility [6]: soluble; Activity [7]: 9 µM; Activity [8]: inactive; EC50 [1]: 4.8 µM; Activity [9]: inactive; Stability [10]: 52%; Activity [11]: Active; Activity [12]: 7.2 µM; EC50 [2]: > 20 µM; Activity [13]: inactive; PPB [14]: > 99%; permeability [15]: permeable; Activity [16]: 7.3 µM; remaining at 3 h [17]: 86%; fraction unbound at 4 h [18]: 0.16; solubility [19]: soluble; Activity [20]: inactive; Cmax [21]: 140 nM; Tmax [22]: 10.2 min; Stability [23]: Unstable; Activity [24]: Active; Stability [25]: Unstable; Activity [26]: 11 µM; Activity [27]: inactive

Q: Which EC50 [1] does the source give for `O=C(Nc1ccc(S(=O)(=O)N2CCC(F)CC2)cc1)c1ccc([N+](=O)[O-])o1` here?
A: 17.5 µM

Q: And the EC50 [2]?
A: > 20 µM

Q: Which results are given for `CC(C)(C)C1CCN(S(=O)(=O)c2ccc(NC(=O)c3ccc([N+](=O)[O-])o3)cc2)CC1`?
A: EC50 [1]: 1.4 µM; EC50 [2]: 2.1 µM

Q: For `O=C(Nc1ccc(S(=O)(=O)N2CCCCC2)cc1)c1ccc([N+](=O)[O-])o1`, which EC50 [1] is on record?
A: 7.8 µM

Q: What about the EC50 [2] of the same molecule?
A: > 20 µM

Q: What does the source list for `CC1(C)CCN(S(=O)(=O)c2ccc(NC(=O)c3ccc([N+](=O)[O-])o3)cc2)CC1`?
A: EC50 [1]: 3 µM; EC50 [2]: 9.2 µM
